From ChEMBL document CHEMBL5390282, “Discovery of tert-Butyl Ester Based 6-Diazo-5-oxo-l-norleucine Prodrugs for Enhanced Metabolic Stability and Tumor Delivery” (J Med Chem, 2023)

Assays:
[1] = Prodrug conversion in C57BL/6 mouse model with CES-/- bearing mouse EL4 cells assessed as concentration of DON release in tumor administered subcutaneously at 1 mg/kg DON equivalent measured after 30 mins; type: ADME, organism-based; details: in vivo, sc, 0.5 h, read-out: Drug metabolism
Method in brief: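 Male and female CES1–/– C57BL/6 mice, 6–8 weeks old, each carrying a flank EL4 tumour (1 × 10^6 cells SC in PBS, grown to about 400 mm3). Prodrug dissolved just before use in ethanol:Tween 80:saline (5:10:85) and given once SC at 1 mg/kg DON equivalent, n = 3. At 30 min, plasma and tumour collected. DON measured by LC-MS/MS after dabsyl chloride derivatization, glutamate-d5 internal standard, calibration 0.03–100 nmol/mL.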

[2] = Prodrug conversion in jejunum of C57BL/6 mouse model with CES-/- bearing mouse EL4 cells assessed as Tmax of DON metabolite at 2.9 mg/kg, sc measured upto 6 hrs by LC-MS analysis; type: ADME, organism-based; details: in vivo
Method in brief: (§1)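 CES1–/– C57BL/6 mice with flank EL4 tumours (about 400 mm3) dosed SC at 2.9 mg/kg (1 mg/kg DON equivalent) in ethanol:Tween 80:saline (5:10:85). Plasma, tumour and jejunum sampled 0–6 h after dosing. DON quantified by LC-MS/MS after dabsyl chloride derivatization, glutamate-d5 internal standard. Cmax, Tmax and AUC derived by noncompartmental analysis.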

[3] = Prodrug conversion in jejunum of C57BL/6 mouse model with CES-/- bearing mouse EL4 cells assessed as Cmax of DON metabolite at 2.9 mg/kg, sc measured upto 6 hrs by LC-MS analysis; type: ADME, organism-based; parameters: dose 2.9 mg/kg, time < 6 hrs, route sc; details: in vivo; method in brief: as §1
[4] = Prodrug conversion in tumor of C57BL/6 mouse model with CES-/- bearing mouse EL4 cells assessed as Cmax of DON metabolite at 2.9 mg/kg, sc measured upto 6 hrs by LC-MS analysis; type: ADME, organism-based, Neoplasm; parameters: dose 2.9 mg/kg, time < 6 hrs, route sc; details: in vivo; method in brief: as §1
[5] = Stability in human plasma suspended with human P493B cells assessed as tumor cell to plasma partitioning at 20 uM incubated for 1 hr; type: ADME
Method in brief: (§2)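 P493B cells resuspended in human plasma at 10 million cells/mL and preincubated 5 min at 37 °C. Prodrug spiked at 20 μM final and incubated 1 h at 37 °C, in triplicate. Cells pelleted at 1000g. Plasma and pellet each analysed by LC-MS for intact prodrug and DON, with calibration made in each matrix. Partitioning expressed as cell/plasma ratio.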

[6] = Prodrug conversion in tumor of C57BL/6 mouse model with CES-/- bearing mouse EL4 cells assessed as AUC of DON metabolite at 2.9 mg/kg, sc measured upto 6 hrs by LC-MS analysis; type: ADME, organism-based, Neoplasm; parameters: time < 6 hrs, dose 2.9 mg/kg, route sc; details: in vivo; method in brief: as §1
[7] = Drug concentration in jejunum of C57BL/6 mouse model with CES-/- bearing mouse EL4 cells at 2.9 mg/kg, sc measured upto 6 hrs by LC-MS analysis; type: ADME, organism-based; method in brief: as §1
[8] = Prodrug conversion in tumor of C57BL/6 mouse model with CES-/- bearing mouse EL4 cells assessed as Tmax of DON metabolite at 2.9 mg/kg, sc measured upto 6 hrs by LC-MS analysis; type: ADME, organism-based, Neoplasm; details: in vivo; method in brief: as §1
[9] = Prodrug conversion in plasma of C57BL/6 mouse model with CES-/- bearing mouse EL4 cells assessed as half life of DON metabolite at 2.9 mg/kg, sc measured upto 6 hrs by LC-MS analysis; type: ADME, organism-based; details: in vivo; method in brief: as §1
[10] = Chemical stability of compound at pH 7.4 at 10 uM incubated for 24 hrs by HRMS analysis; type: physicochemical; details: buffer, pH 7.4, 24 h
Method in brief: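 Prodrug spiked at 10 μM into pH 7.4 buffer and held at 37 °C for 24 h. Loss of prodrug followed by HRMS.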

[11] = Prodrug conversion in plasma of C57BL/6 mouse model with CES-/- bearing mouse EL4 cells assessed as Tmax of DON metabolite at 2.9 mg/kg, sc measured upto 6 hrs by LC-MS analysis; type: ADME, organism-based; details: in vivo; method in brief: as §1
[12] = Prodrug conversion in jejunum of C57BL/6 mouse model with CES-/- bearing mouse EL4 cells assessed as AUC (0 to t) of DON metabolite at 2.9 mg/kg, sc measured upto 6 hrs by LC-MS analysis; type: ADME, organism-based; details: in vivo; method in brief: as §1
[13] = Prodrug conversion in jejunum of C57BL/6 mouse model with CES-/- bearing mouse EL4 cells assessed as AUC of DON metabolite at 2.9 mg/kg, sc measured upto 6 hrs by LC-MS analysis; type: ADME, organism-based; parameters: dose 2.9 mg/kg, time < 6 hrs, route sc; details: in vivo; method in brief: as §1
[14] = Prodrug conversion in C57BL/6 mouse model with CES-/- bearing mouse EL4 cells assessed as ratio of DON metabolite AUC in tumor to jejunum at 2.9 mg/kg, sc measured upto 6 hrs by LC-MS analysis; type: ADME, organism-based; details: in vivo; method in brief: as §1
[15] = Prodrug conversion of C57BL/6 mouse model with CES-/- bearing mouse EL4 cells assessed as ratio of DON metabolite AUC (0 to t) in tumor to jejunum at 2.9 mg/kg, sc measured upto 6 hrs by LC-MS analysis; type: ADME, organism-based; details: in vivo; method in brief: as §1
[16] = Prodrug conversion in plasma of C57BL/6 mouse model with CES-/- bearing mouse EL4 cells assessed as AUC of DON metabolite at 2.9 mg/kg, sc measured upto 6 hrs by LC-MS analysis; type: ADME, organism-based; parameters: time < 6 hrs, dose 2.9 mg/kg, route sc; details: in vivo; method in brief: as §1
[17] = Prodrug conversion in C57BL/6 mouse model with CES-/- bearing mouse EL4 cells assessed as ratio of DON metabolite AUC in tumor to plasma at 2.9 mg/kg, sc measured upto 6 hrs by LC-MS analysis; type: ADME, organism-based; details: tumour; method in brief: as §1
[18] = Prodrug conversion in tumor of C57BL/6 mouse model with CES-/- bearing mouse EL4 cells assessed as AUC (0 to t) of DON metabolite at 2.9 mg/kg, sc measured upto 6 hrs by LC-MS analysis; type: ADME, organism-based, Neoplasm; details: in vivo; method in brief: as §1
[19] = Prodrug conversion in plasma of C57BL/6 mouse model with CES-/- bearing mouse EL4 cells assessed as Cmax of DON metabolite at 2.9 mg/kg, sc measured upto 6 hrs by LC-MS analysis; type: ADME, organism-based; parameters: time < 6 hrs, dose 2.9 mg/kg, route sc; details: in vivo; method in brief: as §1
[20] = Prodrug conversion in tumor of C57BL/6 mouse model with CES-/- bearing mouse EL4 cells assessed as half life of DON metabolite at 2.9 mg/kg, sc measured upto 6 hrs by LC-MS analysis; type: ADME, organism-based, Neoplasm; details: in vivo; method in brief: as §1
[21] = Prodrug conversion in human P493B cells suspended in human plasma assessed as DON metabolite concentration at 20 uM incubated for 1 hr; type: ADME, cell-based; method in brief: as §2
[22] = Prodrug conversion in jejunum of C57BL/6 mouse model with CES-/- bearing mouse EL4 cells assessed as half life of DON metabolite at 2.9 mg/kg, sc measured upto 6 hrs by LC-MS analysis; type: ADME, organism-based; details: in vivo; method in brief: as §1
[23] = Stability in human P493B cells suspended in human plasma assessed as DON metabolite release at 20 uM incubated for 1 hr; type: ADME, cell-based; method in brief: as §2
[24] = Prodrug conversion of C57BL/6 mouse model with CES-/- bearing mouse EL4 cells assessed as ratio of DON metabolite AUC (0 to t) in tumor to plasma at 2.9 mg/kg, sc measured upto 6 hrs by LC-MS analysis; type: ADME, organism-based; details: tumour; method in brief: as §1
[25] = tested on: P493B; assay: Antiproliferative activity against human P493B cells assessed as reduction in cell viability incubated for 72 hrs by Cell Titer 96 Aqueous assay; type: functional, cell-based
Method in brief: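 P493B lymphoma cells seeded at 20 000 cells/well. Test agent added as half-log serial dilutions in 0.2% DMSO final, then 72 h growth. CellTiter 96 AQueous reagent added for 2 h and absorbance read at 490 nm. Viability scaled between untreated cells (100%) and cell-free medium (0%). EC50 obtained by nonlinear regression of log-transformed data.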

[26] = Stability in human P493B cells suspended in human plasma assessed as tumor cell to plasma partitioning ratio at 20 uM incubated for 1 hr; type: ADME, cell-based; method in brief: as §2
[27] = Prodrug conversion in plasma of C57BL/6 mouse model with CES-/- bearing mouse EL4 cells assessed as AUC (0 to t) of DON metabolite at 2.9 mg/kg, sc measured upto 6 hrs by LC-MS analysis; type: ADME, organism-based; details: in vivo; method in brief: as §1

CN(C)CC(=O)N[C@@H](CCc1ccccc1)C(=O)N[C@@H](CCC(=O)C=[N+]=[N-])C(=O)OC(C)(C)C
concentration [1]: 4.52 µM

CN(C)CC(=O)N[C@@H](Cc1ccccc1)C(=O)N[C@@H](CCC(=O)C=[N+]=[N-])C(=O)OC(C)(C)C
Tmax [2]: 60 min
Cmax [3]: 1.54 µM
Cmax [4]: 5.49 µM
Stability [5]: Stable
AUC [6]: 14.4 µM·h
concentration at 6 h [7]: < 0.01 µM
Tmax [8]: 30 min
t1/2 [9]: 87 min
Stability [10]: Stable
Tmax [11]: 30 min
AUCt [12]: 3.13 nmol·h/g
AUC [13]: 3.67 µM·h
Ratio AUC [14]: 3.92
Ratio AUC [15]: 4.4
AUC [16]: 3.97 µM·h
Ratio AUC [17]: 3.63
AUCt [18]: 13.7 nmol·h/g
Cmax [19]: 1.86 µM
t1/2 [20]: 83.4 min
Drug metabolism [21]: 46.7 µM
t1/2 [22]: 59.4 min
Stability [23]: Unstable
Ratio AUC [24]: 3.6
Activity [25]: Dose-Dependent Effect
Ratio [26]: 140
concentration [1]: 5.49 µM
AUCt [27]: 3.8 nmol·h/g

CN(C)CC(=O)N[C@@H](Cc1ccc(C(F)(F)F)cc1)C(=O)N[C@@H](CCC(=O)C=[N+]=[N-])C(=O)OC(C)(C)C
concentration [1]: 4.16 µM

CC(=O)N[C@@H](Cc1c[nH]c2ccccc12)C(=O)N[C@@H](CCC(=O)C=[N+]=[N-])C(=O)OC(C)C [SIRPIGLENASTAT]
Stability [5]: Stable
Stability [10]: Stable
Drug metabolism [21]: 9.1 µM
Stability [23]: Unstable
Activity [25]: Dose-Dependent Effect
Ratio [26]: 180
concentration [1]: 1.21 µM
